# Assays:
# neutrophils [1] = conditions: ref [15], cited from earlier work
# CXCR2 [2] = assay: Confocal analysis of CXCR2 internalization in neutrophils; assay type: cell-based, human; conditions: LL-37 5 µM or CXCL8 50 nM, 1 h, 37°C; Fig. 8
# Outline: (§1)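 Neutrophils came from citrated donor blood by dextran sedimentation and Ficoll gradient. […] Cells were fixed in 2% paraformaldehyde, permeabilised with saponin and blocked with human serum. Anti-CXCR1 or anti-CXCR2 mAb (4°C), then Alexa 488 anti-mouse IgG, DAPI mount, confocal imaging; three independent experiments.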
# neutrophils [3] = conditions: ref [13]; cited from earlier work
# CXCR1 [4] = assay: CXCR1 surface expression on neutrophils, flow cytometry; assay type: cell-based, human
# Outline: (§2)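 Human blood neutrophils were isolated by dextran sedimentation and Ficoll (>95% CD16+) and held at 5×10^6/mL in RPMI 1640 with 1% FBS. They were treated 3h with a dose series (test peptide 1–10 µM; chemokines 1, 5, 10, 50 nM) or with 5 µM for 0.5–3h. Cells were blocked in 10% human serum and stained with anti-CXCR1-APC/anti-CXCR2-FITC or anti-P2X7-FITC, plus anti-CD16. Read-out was flow cytometry GMFI.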
# mast cells = conditions: ref [3], [9], [10]; cited from earlier work
# CXCR2 [5] = assay: CXCR2 surface expression on neutrophils, flow cytometry; assay type: cell-based, human
# [6] = tested on: 125I-CXCL8 specific binding sites on neutrophils (CXCR1/2); assay: Competition with 125I-CXCL8 for binding to neutrophils; parameters: species or system human; conditions: 1.25 nM 125I-CXCL8, 2h on ice, triplicate, dose-dependent, Fig. 5B
# P2X7 = P2X7 surface expression on neutrophils, flow cytometry; assay type: cell-based, human; conditions: LL-37 treated neutrophils, 3h; Fig. 2D
# Outline: as §2
# [7] = tested on: CXCR1 transfected HEK293 cells; assay: Secondary necrosis of CXCR1 transfected HEK293 cells; assay type: cell-based; conditions: Supporting information Fig. 4
# CXCR1 [8] = assay: Confocal analysis of CXCR1 internalization in neutrophils; assay type: cell-based, human; conditions: LL-37 5 µM or CXCL8 50 nM, 1 h, 37°C; Fig. 8
# Outline: as §1
# CXCR2 [9] = assay: CXCR2 surface expression on monocytes; assay type: cell-based, human; conditions: Supporting information Fig. 2
substance,measurement,setting,value
"LL-37: ~4.5 kD active α-helical peptide, C-terminal domain of human cathelicidin hCAP18",cytotoxicity,neutrophils [1]; LL-37 10 µM,general cytotoxicity is observed at this dosage
same,toxic effect on freshly isolated neutrophils,neutrophils [1]; annexin V negative,no toxic effect
same,CXCR2 translocation (internalization),CXCR2 [2],translocation of CXCR2 but not CXCR1 to the cytoplasmic granules
same,inhibition of spontaneous neutrophil apoptosis,neutrophils [3],potent inhibitor of spontaneous neutrophil apoptosis
same,"CXCR1 surface expression, time course","CXCR1 [4]; LL-37 5 µM, 0.5-3h, Fig. 1C",not affected by LL-37 treatment
same,CXCR1 down-regulation at 10 µM,"CXCR1 [4]; LL-37 10 µM, 3h",does not down-regulate CXCR1
same,migration of mast cells,mast cells,"migration of human peripheral monocytes, neutrophils, CD4+ T cells, and mast cells"
same,down-regulation of CXCR2 in time course compared to untreated controls,"CXCR2 [5]; LL-37 5 µM, at 3h, p<0.001, Fig. 1B, four independent experiments",50%
same,CXCR2 surface expression at 10 µM,"CXCR2 [5]; LL-37 10 µM, 3h",a further reduction was observed at 10 µM
same,maximum competition of 125I-CXCL8 binding,[6]; 2×10^6 cells,around 50%
same,displacement of 125I-CXCL8,[6],partly displace
same,P2X7 surface expression,P2X7,up-regulate the expression of P2X7
same,"generation of secondary necrotic cells, HEK293/CXCR1",[7],generation of secondary necrotic cells
same,CXCR1 translocation (internalization),CXCR1 [8],translocation of CXCR2 but not CXCR1 to the cytoplasmic granules
same,CXCR2 down-regulation on monocytes,CXCR2 [9],down-regulate CXCR2

# From article PMC3076219 (European journal of immunology, 2009)
